# Experimental data collected from several papers.
# Compare with care: the assays were run in different laboratories.
# Target: Cyclin-dependent kinase 8 (CDK8, Homo sapiens, UniProt P49336)
SMILES,test,setting,remaining binding
O=C(c1ccc(Nc2nccc(-c3cc4ccccc4s3)n2)cc1)N1CCC(N2CCCC2)CC1,"binding, competition with immobilised ligand",1 µM,91%
CN(CCCC(F)(F)F)c1nccc(-c2cnn3ncccc23)n1,binding,1 µM,100%
COc1cnc(Nc2cccc(S(N)(=O)=O)c2)nc1N1CCN(c2ccccc2)CC1,"binding, competition with immobilised ligand",1 µM,95%
N[C@H]1CCN(c2nccc(-c3cnn4ncccc34)n2)C1,binding,1 µM,100%
Nc1ncc2c(n1)-c1c([nH]c3ccc(C#CC4CC4)cc13)CCCC2,"binding, competition with immobilised ligand",1 µM,100%
O=C1NC(c2ccccn2)Sc2ccccc21 (centres unmarked),"cell-free assay, competition with immobilised ligand",1 µM,78%
O=C(NCC1CCOCC1)c1n[nH]cc1NC(=O)c1c(F)cccc1F,"binding, competition with immobilised ligand",1 µM,100%
CN(C)c1nccc(-c2cnn3ncccc23)n1,binding,1 µM,100%
O=C(NCCCN1CCOCC1)c1ccc(Nc2ncc(Cl)c(-c3ccc(Cl)s3)n2)cc1,"binding, competition with immobilised ligand",1 µM,100%
C[C@@]1(Cc2ccc(C#N)cc2)C(=O)N(c2cc(Cl)cc(Cl)c2)c2ncc(C(=O)NC3(c4nc(C5CCC5)no4)CC3)n21,"cell-free assay, competition with immobilised ligand",1 µM,100%
Cc1cnn2ncc(-c3ccnc(N(C)C)n3)c2c1,binding,1 µM,93%
CN(C)c1ncnc(-c2ccc3nc(Nc4cc(CN5CCN(C(=O)CC(F)(F)F)CC5)ccn4)[nH]c3c2)c1Cl,"cell-free assay, competition with immobilised ligand",1 µM,90%
CN(c1nccc(-c2cnn3ncccc23)n1)C1CC1,binding,1 µM,100%
O=C(c1ccc(Nc2ncc(Cl)c(-c3ccc(Cl)s3)n2)cc1)N1CCC(N2CCCC2)CC1,"binding, competition with immobilised ligand",1 µM,100%
Cc1cc(NC(=O)c2cccc(S(F)(F)(F)(F)F)c2)cc(-n2ccn3nc(-c4cccnc4)cc23)c1,"cell-free assay, competition with immobilised ligand",1 µM,86.2%
C[C@H]1CCN(c2nccc(-c3cnn4ncccc34)n2)C1,binding,1 µM,100%
COc1ccc2c(O[C@@H]3C[C@H]4C(=O)N[C@]5(C(=O)O)CC5/C=C\CCCCC[C@H](NC(=O)OC5CCCC5)C(=O)N4C3)cc(-c3csc(NC(=O)C(C)C)n3)nc2c1C (some centres unmarked),"cell-free assay, competition with immobilised ligand",1 µM,68%
FC(F)(F)Oc1cccc(-c2cnc3ccc(-c4ccncc4)nn23)c1,"cell-free assay, competition with immobilised ligand",5 µM,12%
CC(=O)C1=C(C)N(c2cccc(C(F)(F)F)c2)C(=O)N[C@@H]1c1ccc(C#N)nc1,"cell-free assay, competition with immobilised ligand",1 µM,65.3%
COc1ncc2cc3ccccc3nc2c1C#N,"cell-free assay, competition with immobilised ligand",5 µM,100%
